# Bioassay records as filed in PubChem BioAssay.
# KCNQ1 inh = blocks the human KCNQ1 potassium channel. B-score at 10 µM. P51787. hit rate 1.3% among 310,000. AID 2642. CHO-K1 KCNQ1, FluxOR thallium flux fluorescence; active compounds read high;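 active = compounds whose thallium flux B-score, printed positive for inhibition, exceeds three library SD while starting fluorescence stays within three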;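 note: channel opened by potassium depolarization with thallium stimulus after 20 min compound exposure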
# Kir21 block = blocks the mouse Kir2.1 inward-rectifier potassium channel; AID 1672; B-score at 10 µM; hit rate 0.85% among 310,000; P35561; HEK293-Kir2.1, FluxOR thallium flux fluorescence; active compounds read low;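 active = fluorescence ratio B-score at or below minus 3 SD of library scores, with starting-brightness B-score within 2 SD, cut at about -4.2 in these data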;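 note: channel flux triggered by added potassium and thallium sulfate stimulus; B-score of peak minus minimum fluorescence over baseline after thallium stimulus; more negative B-score means stronger Kir2.1 block with less thallium influx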
# Target sequence (P35561 whole entry, looked up): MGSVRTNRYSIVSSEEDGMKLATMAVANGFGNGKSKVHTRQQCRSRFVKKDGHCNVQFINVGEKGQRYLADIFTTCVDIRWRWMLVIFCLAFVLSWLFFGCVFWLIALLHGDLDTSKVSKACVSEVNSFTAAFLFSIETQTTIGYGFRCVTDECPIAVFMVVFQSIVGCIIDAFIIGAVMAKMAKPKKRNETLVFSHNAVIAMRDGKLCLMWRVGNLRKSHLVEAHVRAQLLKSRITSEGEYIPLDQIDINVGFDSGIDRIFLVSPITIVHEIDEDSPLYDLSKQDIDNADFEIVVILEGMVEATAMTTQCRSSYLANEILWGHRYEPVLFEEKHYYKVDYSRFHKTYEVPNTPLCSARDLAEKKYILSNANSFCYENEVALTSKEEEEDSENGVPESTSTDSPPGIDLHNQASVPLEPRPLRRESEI
# KCNK3 inh = human KCNK3 channel inhibition, primary screen; CHO-KCNK3 thallium flux, FluxOR fluorescence; active compounds read low; B-score at 10 µM; hit rate 0.84% among 340,000; AID 602410;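 active = B-score under library mean minus 4 SD, starting fluorescence ratio at most library mean plus 5 SD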;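 note: more negative B-score means stronger inhibition of thallium flux through KCNK3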
# KCNQ1 pot = human KCNQ1 channel potentiation or activation | P51787 | CHO-K1 KCNQ1, thallium flux FluxOR fluorescence; active compounds read high | B-score at 10 µM | hit rate 0.35% among 310,000;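 active = fluorescence ratio B-score, a plate-corrected score, at least three library SD, with initial intensity B-score within 5 SD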
#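 Medium – assay buffer, equal DMSO in all wells · Material – CHO-K1 cell line with stable KCNQ1 potassium channel expression · Signal – kinetic FluxOR thallium fluorescence, 10-s 1-Hz baseline, 110-s post-stimulus read · Compound – single concentration per compound, DMSO matched to controls · Schedule – 37 °C overnight plating, 90-min dark dye load, 20-min compound pretreatment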
# hERG protect = hERG (human) protection from proarrhythmic block; Q12809; CHO-hERG, FluxOR thallium flux, dofetilide IC70 present; hit rate 0.51% among 310,000; activation (rescue from dofetilide block), less the hit threshold, % at 10 µM;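 active = activation above the mean of controls blocked by dofetilide plus 5 SD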;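 note: thallium influx through hERG after potassium depolarization seen as dye fluorescence rise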
# KCNK9 inh = blocks the human KCNK9 two-pore domain potassium channel | Q9NPC2 | hit rate 1.2% among 310,000 | HEK293 KCNK9, FluxOR thallium flux fluorescence; active compounds read low | B-score at 10 µM;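 active = ratio B-score over 3 SD below the library mean, with starting fluorescence within 5 SD of its mean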;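 note: negative B-score means less thallium flux so channel inhibition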
# Target sequence (Q9NPC2 whole entry, looked up, the tested form may be a part): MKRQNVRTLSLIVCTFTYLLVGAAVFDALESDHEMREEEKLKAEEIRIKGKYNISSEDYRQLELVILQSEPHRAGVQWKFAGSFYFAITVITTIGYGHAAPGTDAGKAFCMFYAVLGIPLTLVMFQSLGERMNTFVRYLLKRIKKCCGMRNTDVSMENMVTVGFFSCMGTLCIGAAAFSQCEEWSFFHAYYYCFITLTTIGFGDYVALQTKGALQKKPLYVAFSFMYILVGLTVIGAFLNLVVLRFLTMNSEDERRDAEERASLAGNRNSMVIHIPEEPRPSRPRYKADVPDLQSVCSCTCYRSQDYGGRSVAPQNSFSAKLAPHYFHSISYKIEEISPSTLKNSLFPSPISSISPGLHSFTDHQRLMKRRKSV
# KCNQ1 block val = confirmation of human KCNQ1 potassium channel inhibitors; shares compounds with KCNQ1 inh; KCNQ1 cell line, FluxOR thallium flux fluorescence; inhibition, % at 10 µM; hit rate 93% among 1,600;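 active = primary screen active, with duplicate mean exceeding buffer control mean plus 3 SD of buffer wells, cut at about 28% in these data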;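 note: 0% = buffer control ratio and 100% = XE991 inhibitor control ratio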
# CHO Tl flux = counter-screen for KCNQ1 inhibitors: effect in parental CHO cells; shares compounds with KCNQ1 inh; parental CHO-K1, FluxOR thallium flux fluorescence ratio; active compounds read low; zero means no signal rise above baseline; fluorescence ratio (Tl flux) at 10 µM; hit rate 21% among 1,600; AID 588366;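 active = mean of duplicate thallium-flux fluorescence ratios in parental host cells more than 5 SD below the buffer control mean, cut at about 0.38 in these data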;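 note: ratio is peak minus minimum fluorescence divided by baseline fluorescence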
# KCNQ1 ephys val = blocks human KCNQ1 current in automated patch clamp. shares compounds with KCNQ1 inh. KCNQ1-CHO cells. calls only at 10 µM. hit rate 20% among 490. AID 624120;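 active = KCNQ1 current drop exceeding 3 SD of negative control wells, seen in both duplicate runs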;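 note: steady state current during a 2 s step from -80 to +40 mV; negative values mean current inhibition and positive values mean potentiation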
# KCNQ2 inh = selectivity of KCNQ1 inhibitors: inhibition of rat KCNQ2 channel. shares compounds with KCNQ1 inh. inhibition, % at 10 µM. hit rate 71% among 1,600. KCNQ2 cells, FluxOR thallium flux fluorescence;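 active = mean percent inhibition of the KCNQ2 thallium signal more than 5 SD above the buffer-only control wells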;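 note: KCNQ2 expressed in CHO cells; 0% = buffer control wells and 100% = XE-991 inhibitor control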
# KCNQ1-KCNE1 inh = KCNQ1 inhibitor that also blocks human KCNQ1/KCNE1 channel | shares compounds with KCNQ1 inh | KCNQ1/KCNE1 cells, FluxOR thallium flux fluorescence | inhibition, % at 10 µM | hit rate 77% among 1,600 | AID 652147;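 active = mean percent inhibition of duplicate wells above the buffer-only control mean plus 3 SD of those controls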;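 note: 0% = buffer only wells and 100% = XE-991 inhibitor control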
# KCNK9 block conf = human KCNK9 inhibitor confirmation. inhibition, % at 10 µM. hit rate 43% among 4,900. HEK293 KCNK9 cells, FluxOR thallium flux fluorescence. AID 492992. shares compounds with KCNK9 inh;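 active = thallium signal inhibited by more than 5 SD of the compound-free buffer control wells, on both duplicate plates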;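 note: 0% = assay buffer control wells without compound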
# Kir2-1 spec = tests whether KCNK9 modulators also affect mouse Kir2.1; inhibition, % at 10 µM; AID 492993; shares compounds with KCNK9 inh; Kir2.1 cells, FluxOR thallium flux fluorescence; hit rate 4% among 4,900;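 active = thallium signal drop more than 5 SD beyond the mean of the no-compound control wells, seen in both duplicate plates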;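 note: signal is fluorescence rise after thallium addition divided by baseline fluorescence; plate controls were assay buffer only for no effect and full block by chlorpromazine control for full effect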
# KCNK9 uninduced = non-induced cell nonspecific activity of KCNK9 modulators; hit rate 40% among 4,900; non-induced KCNK9-HEK293, FluxOR thallium flux; inhibition, % at 10 µM; shares compounds with KCNK9 inh;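 active = thallium signal drop beyond 5 SD of the untreated control mean, on both duplicate plates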;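 note: plate controls were buffer only IC0 wells for no effect and SID17386958 at its maximal inhibitory level for full effect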
# KCNK3 confirm = human KCNK3 channel inhibition, confirmation assay; shares compounds with KCNK3 inh; CHO-KCNK3 thallium flux, FluxOR fluorescence; 0% buffer, 100% carvedilol maximal block; ratio percent of control, % at 10 µM; hit rate 99% among 2,400;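 active = ratio percent of control, averaged over triplicates, above buffer control mean plus 5 SD, cut at about 64% in these data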;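 note: ratio is the fluorescence rise from min to max over baseline after thallium stimulus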
# KCNK3 noninduced = counter-screen for KCNK3 inhibitors: effect in non-induced cells; non-induced KCNK3 parental cells, FluxOR thallium flux; active compounds read low; thallium flux ratio (lower = more inhibition) at 10 µM; shares compounds with KCNK3 inh; hit rate 40% among 2,400; AID 651747;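 active = thallium flux ratio, averaged over three wells, more than 5 SD below the buffer control mean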;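 note: host cells are CHO cells without KCNK3 induction; ratio is peak minus trough fluorescence over baseline then normalized to buffer controls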
# * marks the source's active call; other numbers are inactive results; i = inactive; . = no result shown; + = active, no number. This is a sample that favours compounds with a hit; in the whole collection about 3.7% have one here.
SMILES,KCNQ1 inh,Kir21 block,KCNK3 inh,KCNQ1 pot,hERG protect,KCNK9 inh,KCNQ1 block val,CHO Tl flux,KCNQ2 inh,KCNQ1-KCNE1 inh,KCNK9 block conf,Kir2-1 spec,KCNK9 uninduced,others
Cc1cc(C(=O)N=Nc2c(O)n(C)c3ccccc23)c(C)o1,i,-0.46,i,i,-3,i,.,.,.,.,.,.,.,
CCCCCCn1c(=O)c(C(=O)Nc2ncccc2O)c(O)c2ccccc21,7*,1.1,i,i,-6,i,58*,0.43,62%*,50%*,.,.,.,
O=C(c1ccc(F)cc1)C(Cc1ccccc1)N1CCCCC1 (stereo not drawn),i,0.51,i,i,-6,i,.,.,.,.,.,.,.,
O=P(Nc1cccc(F)c1)(Oc1ccccc1F)Oc1ccccc1F,i,-0.01,-12*,i,-34,-11*,.,.,.,.,48%*,i,31%*,KCNK3 confirm=87*;KCNK3 noninduced=0.13*
COc1cccc(C(=O)C2CCCN(Cc3ccc4nonc4c3)C2)c1 (stereo not drawn),i,-0.38,i,i,-8,i,.,.,.,.,i,i,i,
Nc1ccc(CCN2CCN(c3cccc(C(F)(F)F)c3)CC2)cc1,i,0.23,i,i,-5,i,.,.,.,.,i,i,i,
CCOc1ccc(-c2c(C)n(-c3ccc(OCC)cc3)c3[n+]2CCCCC3)cc1,9*,-10*,i,i,-18,-10*,.,.,.,.,44%*,33%*,i,
N#CC(C#N)=Cc1ccc(-c2ccccc2F)o1,.,.,i,.,.,.,.,.,.,.,.,.,.,
O=C(Nc1ccccc1)c1c(O)c2c(n(Cc3ccco3)c1=O)CCCC2,i,-0.06,i,i,-1,i,.,.,.,.,.,.,.,
CN(C)C(=S)SSC(=S)N(C)C,16*,-1.9,i,i,-41,i,0,0.55,i,i,.,.,.,
COC(=O)C1=C(c2cc3ccccc3s2)C[C@@H]2CC[C@H]1N2C(=O)N1CCC(C)CC1,i,-0.9,i,i,-11,i,.,.,.,.,i,i,i,
O=C1NC(=O)N(c2ccc3c(c2)OCO3)C(=O)/C1=C\c1ccc(-c2ccccc2C(=O)O)o1,i,-0.18,i,i,-2,i,.,.,.,.,.,.,.,
O=C(O)c1cccc2c1NC(c1cccc([N+](=O)[O-])c1)C1CC(Sc3ccccc3[N+](=O)[O-])C(Cl)C21 (stereo not drawn),i,0.11,i,16*,-3,i,.,.,.,.,i,i,i,
O=c1c(C=NCc2cccs2)c(O)n(C2CCCCC2)c(=O)n1C1CCCCC1,i,0.35,i,i,-7,i,.,.,.,.,i,i,i,
COCc1ccc(CN2CCCC(C(=O)c3sccc3C)C2)o1 (stereo not drawn),i,0.11,i,i,-7,i,.,.,.,.,i,i,i,
Nc1ccc2ccc3cccc[n+]3c2c1,24*,-23,i,i,-44,i,+,0.0075*,i,i,.,.,.,
O=c1cc(C(F)(F)F)c2cc3c4c(c2o1)CCCN4CCC3,37*,-11,i,i,-16,i,+,0.022*,i,i,.,.,.,
O=C(c1ccc(Cl)cc1)C1CCCN(Cc2ccc3c(c2)OCCO3)C1 (stereo not drawn),i,-1.4,i,i,-8,i,.,.,.,.,i,i,i,
CCN(CC)c1ccc(/C=C/[N+](=O)[O-])cc1,6*,-10,-14*,i,-45,i,.,.,.,.,.,.,.,KCNK3 confirm=133*;KCNK3 noninduced=0.09*
COC(=O)C1=C(c2cccc(OC)c2OC)C[C@@H]2CC[C@H]1N2C(=O)NCCS(C)=O (stereo partly drawn),i,1.1,i,i,-7,i,.,.,.,.,.,.,.,
CC1(C)CC[C@]2(C)CC[C@]3(C)C4C[C@@H]5OO[C@@]6(O5)C(CCCC6(C)C)[C@]4(C)CC[C@@]3(C)C2C1 (stereo partly drawn),.,.,i,.,.,.,.,.,.,.,.,.,.,
O=C(c1ccco1)c1cn(Cc2ccccc2Cl)c2ccccc12,7*,-0.77,i,i,-6,-7.5*,91*,0.38,102%*,152%*,.,.,.,KCNQ1 ephys val=i
O=C(c1ccccc1)C1NC1c1ccccc1 (stereo not drawn),i,-0.51,i,i,-14,i,.,.,.,.,.,.,.,
Cc1sc2ncnc(N3CCC(C(=O)Nc4ccc(C#N)c(Cl)c4)CC3)c2c1C,7*,-0.06,-10*,i,-14,i,132*,0.42,112%*,156%*,.,.,.,KCNQ1 ephys val=i;KCNK3 confirm=131*;KCNK3 noninduced=0.15*
CC(C)N1C(=O)NC(=O)C2(Cc3cc([N+](=O)[O-])ccc3N(C)C2c2ccccc2)C1=O (stereo not drawn),i,0.89,i,i,-7,i,.,.,.,.,.,.,.,
NCCCCCC(=O)OC1N=C(c2ccccc2Cl)c2cc(Br)ccc2NC1=O (stereo not drawn),i,0.34,i,i,-16,i,.,.,.,.,.,.,.,
CC1CCCC(NC(=O)COC(=O)c2cn(C)c3ccccc23)C1C (stereo not drawn),.,.,i,.,.,.,.,.,.,.,.,.,.,
CCOc1ccc(-c2cc(C)[n+](CCO)c(-c3ccc(OCC)cc3)c2)cc1,i,0.68,i,i,-4,i,.,.,.,.,.,.,.,
CCCCSC1=NN1c1nc(N)nc(C)c1CC,i,-0.44,i,i,-5,i,.,.,.,.,.,.,.,
